In ChEMBL document CHEMBL4680118, “Cerpegin-derived furo[3,4-c]pyridine-3,4(1H,5H)-diones enhance cellular response to interferons by de novo pyrimidine biosynthesis inhibition” (Eur J Med Chem, 2020):
Calls of active or inactive are those of the source. The calls are words filed in the database; no cut-off is given here.

How the values were obtained:
Type in all cases: cell-based
[1] = target: T1, Dihydroorotate dehydrogenase (quinone), mitochondrial (Homo sapiens, UniProt Q02127); assay: Inhibition of DHODH in human HEK293 cells assessed as reduction in intracellular pyrimidine level measured after 24 hrs by HPLC coupled spectrophotometry
T1 sequence (Q02127 whole entry): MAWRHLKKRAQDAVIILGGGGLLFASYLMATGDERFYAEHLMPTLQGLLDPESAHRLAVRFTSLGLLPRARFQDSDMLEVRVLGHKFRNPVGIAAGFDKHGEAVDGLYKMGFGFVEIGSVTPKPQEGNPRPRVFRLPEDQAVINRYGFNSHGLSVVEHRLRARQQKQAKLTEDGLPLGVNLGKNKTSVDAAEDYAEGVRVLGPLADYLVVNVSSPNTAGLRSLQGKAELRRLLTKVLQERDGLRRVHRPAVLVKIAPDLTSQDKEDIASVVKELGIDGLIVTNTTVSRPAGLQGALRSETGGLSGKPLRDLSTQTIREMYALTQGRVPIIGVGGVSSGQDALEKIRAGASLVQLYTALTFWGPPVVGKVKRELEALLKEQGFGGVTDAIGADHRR
Procedure, shortened: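 HEK-293 cells plated at 1×10^6 per well, treated 24 h later with compound (80 µM final) or DMSO for 24 h. Pellets deproteinized with 6% perchloric acid, neutralized with Na2CO3, analysed by C18 HPLC at 45°C with ion-pair phosphate/MeOH gradient, detected at 254 nm against reference nucleoside calibration curves. Normalized to viable cell number and DMSO controls.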

[2] = target: T1, Dihydroorotate dehydrogenase (quinone), mitochondrial; assay: Inhibition of DHODH in human HEK-293 cells transfected with ISRE-luciferase reporter gene assessed as increase in 150 IU/ml IFN-alpha mediated cellular response at 80 uM in presence of AZD6738 ATR inhibitor measured after 24 hrs by luciferase reporter gene assay; conditions: HEK293
Procedure, shortened: (§1)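 ISRE-Luc HEK-293 cells given IFN-α (150 IU/ml) alone or with test compound (80 µM), with or without the MRE11 inhibitor mirin, ATR inhibitor AZD6738, CHK1 inhibitor PF477736 or P300/CBP inhibitor C636. Firefly luciferase read 24 h later, normalized to IFN-α alone. Means ± SD of at least three independent experiments.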

[3] = target: T1, Dihydroorotate dehydrogenase (quinone), mitochondrial; assay: Inhibition of DHODH in human HEK293 cells transfected with ISRE-luciferase reporter gene assessed as increase in 60 IU/ml IFN-alpha stimulated PML mRNA expression at 80 uM measured after 16 hrs by RT-qPCR analysis relative to control
Procedure, shortened: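 HEK-293 ISRE-Luc cells (DMEM, 10% FCS, 37°C, 5% CO2) were given increasing IFN-α doses together with DMSO or compound at 80 μM, then harvested at 16 h. RNA was extracted from 2×10^5 cells with DNase treatment. Transcripts were run by qPCR for 35 cycles and normalized to RPL13A and to unstimulated controls by 2^-ΔΔCT. Values are fold change versus DMSO; three independent experiments; two-way ANOVA with Bonferroni.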

[4] = target: T1, Dihydroorotate dehydrogenase (quinone), mitochondrial; assay: Inhibition of DHODH in human HEK293 cells transfected with ISRE-luciferase reporter gene assessed as increase in 250 IU/ml IFN-alpha stimulated IFIT1 mRNA expression at 80 uM measured after 16 hrs by RT-qPCR analysis relative to control
Procedure, shortened: (§2)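 ISRE-Luc HEK cells co-treated with increasing IFN-α concentrations and DMSO or compound (80 µM) for 16 h. Total RNA extracted from 2×10^5 cells with DNase step; qPCR 35 cycles. CT values normalized to RPL13A and unstimulated controls (2^-ΔΔCT), expressed as fold change versus DMSO alone. Three independent experiments; two-way ANOVA with Bonferroni.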

[5] = target: T1, Dihydroorotate dehydrogenase (quinone), mitochondrial; assay: Inhibition of DHODH in human HEK293 cells transfected with ISRE-luciferase reporter gene assessed as increase in 60 IU/ml IFN-alpha stimulated IFIT2 mRNA expression at 80 uM measured after 16 hrs by RT-qPCR analysis relative to control; procedure, shortened: as §2
[6] = target: T1, Dihydroorotate dehydrogenase (quinone), mitochondrial; assay: Inhibition of DHODH in human HEK293 cells transfected with ISRE-luciferase reporter gene assessed as increase in 30 IU/ml IFN-alpha stimulated IFIT3 mRNA expression at 80 uM measured after 16 hrs by RT-qPCR analysis relative to control; procedure, shortened: as §2
[7] = target: T1, Dihydroorotate dehydrogenase (quinone), mitochondrial; assay: Inhibition of DHODH in human HEK293 cells assessed as increase in 125 IU/ml IFN-alpha stimulated ISG15 mRNA expression at 80 uM measured after 16 hrs by RT-qPCR analysis relative to control; procedure, shortened: as §2
[8] = target: T1, Dihydroorotate dehydrogenase (quinone), mitochondrial; assay: Inhibition of DHODH in human HEK293 cells transfected with ISRE-luciferase reporter gene assessed as increase in 125 IU/ml IFN-alpha stimulated DDX58 mRNA expression at 80 uM measured after 16 hrs by RT-qPCR analysis relative to control; procedure, shortened: as §2
[9] = target: T1, Dihydroorotate dehydrogenase (quinone), mitochondrial; assay: Inhibition of DHODH in human HEK293 cells transfected with ISRE-luciferase reporter gene assessed as increase in 125 IU/ml IFN-alpha stimulated PKR mRNA expression at 80 uM measured after 16 hrs by RT-qPCR analysis relative to control; procedure, shortened: as §2
[10] = target: T1, Dihydroorotate dehydrogenase (quinone), mitochondrial; assay: Inhibition of DHODH in human HEK293 cells transfected with ISRE-luciferase reporter gene assessed as increase in 250 IU/ml IFN-alpha stimulated IFITM3 mRNA expression at 80 uM measured after 16 hrs by RT-qPCR analysis relative to control; procedure, shortened: as §2
[11] = target: T1, Dihydroorotate dehydrogenase (quinone), mitochondrial; assay: Inhibition of DHODH in human HEK-293 cells transfected with ISRE-luciferase reporter gene assessed as increase in IFN-alpha mediated cellular response at 6 to 178 uM after 24 hrs by luciferase reporter gene assay; conditions: HEK293, dose 6-178 µM
[12] = target: T1, Dihydroorotate dehydrogenase (quinone), mitochondrial; assay: Inhibition of DHODH in human HEK293 cells transfected with ISRE-luciferase reporter gene assessed as increase in 125 IU/ml IFN-alpha stimulated IFIT5 mRNA expression at 80 uM measured after 16 hrs by RT-qPCR analysis relative to control; procedure, shortened: as §2
[13] = target: T1, Dihydroorotate dehydrogenase (quinone), mitochondrial; assay: Inhibition of DHODH in HEK293 cells assessed as reduction in number of viable cells at 6 to 193 uM measured upto 72 hrs by Celltiter-Glo assay; conditions: dose 6-193 µM, time hrs <=72
Procedure, shortened: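 HEK-293 ISRE-Luc cells in DMEM with 10% FCS at 37°C, 5% CO2, treated with compound or DMSO; viable cells quantified by ATP content (CellTiter-Glo luminescence) after 24, 48 and 72 h. Expressed as percent of untreated cells at t = 0 h; means ± SD of two independent experiments.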

[14] = target: T1, Dihydroorotate dehydrogenase (quinone), mitochondrial; assay: Inhibition of DHODH in human HEK293 cells transfected with ISRE-luciferase reporter gene assessed as increase in 125 IU/ml IFN-alpha stimulated IFIT2 mRNA expression at 80 uM measured after 16 hrs by RT-qPCR analysis relative to control; procedure, shortened: as §2
[15] = target: T1, Dihydroorotate dehydrogenase (quinone), mitochondrial; assay: Inhibition of DHODH in human HEK293 cells transfected with ISRE-luciferase reporter gene assessed as increase in 30 IU/ml IFN-alpha stimulated IFIT5 mRNA expression at 80 uM measured after 16 hrs by RT-qPCR analysis relative to control; procedure, shortened: as §2
[16] = target: T1, Dihydroorotate dehydrogenase (quinone), mitochondrial; assay: Inhibition of DHODH in human HEK293 cells transfected with ISRE-luciferase reporter gene assessed as increase in 125 IU/ml IFN-alpha stimulated MX2 mRNA expression at 80 uM measured after 16 hrs by RT-qPCR analysis relative to control; procedure, shortened: as §2
[17] = target: T1, Dihydroorotate dehydrogenase (quinone), mitochondrial; assay: Inhibition of DHODH in human HEK293 cells transfected with ISRE-luciferase reporter gene assessed as increase in 30 IU/ml IFN-alpha stimulated PKR mRNA expression at 80 uM measured after 16 hrs by RT-qPCR analysis relative to control; procedure, shortened: as §2
[18] = target: T1, Dihydroorotate dehydrogenase (quinone), mitochondrial; assay: Inhibition of DHODH in human HEK-293 cells transfected with ISRE-luciferase reporter gene assessed as increase in 150 IU/ml IFN-alpha mediated cellular response at 80 uM in presence of P300/CBP measured after 24 hrs by luciferase reporter gene assay; conditions: HEK293; procedure, shortened: as §1

inhibition [1]: Active
Activity [2]: inactive
fold change (FC) [3]: 4
fold change (FC) [4]: 145
fold change (FC) [5]: 61
fold change (FC) [6]: 39
fold change (FC) [7]: 200
fold change (FC) [8]: 31
fold change (FC) [9]: 3
fold change (FC) [10]: 15
Activity [11]: Active
fold change (FC) [12]: 4
fold change (FC) [14]: 112
fold change (FC) [15]: 3
fold change (FC) [16]: 20
fold change (FC) [17]: 2
Activity [18]: inactive
SMILES: O=C1OC2(CCCCC2)c2ccn(C3CC3)c(=O)c21
inhibition [13]: Active
